# Results published in paper PMC4609290 (Molecular cell, 2015).
# B1: GFP-AF10L107A: AF10 mutant that abolishes H3 binding, involved in both K23 and K27 side-chain recognition (protein)
# chain: MVSSDRPVSLEDEVSHSMKEMIGGCCVCSDERGWAENPLVYCDGHGCSVAVHQACYGIVQVPTGPWFCRKCESQERAARVRCELCPHKDGALKRTDNGGWAHVVCAAYIPEVQFANVSTMEPIVLQSVPHDRYNKTCYICDEQGRESKAATGACMTCNKHGCRQAFHVTCAQFAGLLCEEEGNGADNVQYCGYCKYHFSKLKKSKRGS
# modifications: left off: GST, end not stated, kept
# How the values were obtained:
# H3(15-34) peptides = experiment: Peptide pull-down and ITC of AF10PZP mutants; assay type: binding; details: pull-down and ITC assays
# In short: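 Alanine substitutions were made at AF10PZP residues that contact H3T22, H3K23, H3A24, H3R26 and H3K27. GST-AF10PZP (pGEX-6P-1 construct) was used in pull-downs with biotinylated H3(15-34) peptides, and binding was also assessed by ITC.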
# [1] = system: H3K79me2 at the PABPC1 gene, U2OS cells; experiment: ChIP of H3K79me2 at PABPC1; assay type: cell-based; details: AF10 deleted, normalized to total H3, three experiments
# In short: (§1)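 Direct ChIP at the PABPC1 gene used two primer positions along the gene in the U2OS AF10 complementation lines. GFP enrichment was expressed as % GFP signal/input. H3K79me2 signal was normalized to total H3 signal. SEM came from three experiments.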
# ML2 leukemia cells = experiment: Proliferation of ML2 cells; assay type: cell-based; details: AF10-depleted ML2 cells; three independent experiments
# In short: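 Growth curves were run on ML2 leukemia cells (MLL-AF6 fusion) carrying control or AF10-targeting sgRNA, either without reconstitution or reconstituted with wild-type AF10 or AF10L107A. SEM came from three independent experiments.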
# chromatin (U2OS cells) = assay type: cell-based
# In short: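 Lysates from U2OS cells expressing wild-type or mutant GFP-AF10 were biochemically separated into soluble and chromatin-enriched fractions, then Western blotted with the indicated antibodies. Whole cell extract controlled for total AF10 expression, and tubulin and H3 levels controlled for integrity of fractionation.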
# PABPC1 gene, U2OS cells = experiment: ChIP of GFP at PABPC1; assay type: cell-based; details: % GFP signal/input, three experiments
# In short: as §1
# chromatin (HeLa cells) = experiment: In situ fractionation, fluorescence microscopy; assay type: cell-based; details: detergent treatment prior to fixation, 30–60 cells, three independent fields, two biological replica
molecule,measurement,setting,value
B1,effect of AF10PZP mutation on binding to H3 peptides,H3(15-34) peptides,abolishes H3 binding
same,reconstitution of H3K79me2 signal at PABPC1,[1],but not upon induction of GFP-AF10L107A
same,reversal of decreased proliferation,ML2 leukemia cells,but not with mutant AF10L107A
same,AF10 enrichment at chromatin,chromatin (U2OS cells); tetracycline-inducible GFP-AF10,reduced in comparison to wild-type AF10
same,AF10 detected in the soluble fraction,chromatin (U2OS cells); versus wild-type AF10,more mutant being detected in the soluble fraction
same,occupancy at the PABPC1 gene,"PABPC1 gene, U2OS cells",low relative to wild-type GFP-AF10
same,chromatin-association by in situ fractionation,chromatin (HeLa cells),Decreased chromatin-association
